Test [1] deals with Mycobacterium tuberculosis. The test is described as follows: Antimycobacterial activity against Mycobacterium tuberculosis H37Rv. The format is functional.
The nature of test [2]: microbe, parasite or virus in culture. Type of test: functional, Mycobacterium bovis BCG str. Tokyo 172. The note with it: Mycobacterium tuberculosis variant bovis BCG.
For test [3], the system named is Staphylococcus aureus. As to the kind of experiment: Antimicrobial activity against Staphylococcus aureus. Type of test: functional.
Test [4] relates to Staphylococcus aureus. As to the kind of experiment: microbe, parasite or virus in culture. The format is functional. The note with it: 873.
Test [5] relates to Escherichia coli. The test is described as follows: Antimicrobial activity against Escherichia coli DH5alpha. As to conditions: DH5[alpha]. The format is functional.
The subject of test [6] is Mycolicibacterium smegmatis. As to the kind of experiment: microbe, parasite or virus in culture. The format is functional. As to conditions: JATA 64.01.
A short description of test [7]: microbe, parasite or virus in culture. The format is functional, Mycobacterium avium subsp. hominissuis. As to conditions: Mycobacterium avium, 104.
For test [8], the system named is Mycobacterium avium. The test is described as follows: microbe, parasite or virus in culture. The format is functional, Mycobacterium avium subsp. avium ATCC 25291. As to conditions: ATCC 2529.
The test system of test [9] is Staphylococcus aureus. As to the kind of experiment: Antimicrobial activity against drug-sensitive Staphylococcus aureus 209PJC-1. The format is functional.
In test [10] the test system is Staphylococcus aureus. The test is described as follows: Antimicrobial activity against drug-sensitive Staphylococcus aureus RN4220. Type of test: functional.
In test [11] the test system is Staphylococcus aureus. As to the kind of experiment: Antimicrobial activity against methicillin-resistant Staphylococcus aureus MF490. The format is functional.
The test system of test [12] is Enterococcus faecalis. The test is described as follows: Antimicrobial activity against AGs-resistant Enterococcus faecalis ATCC 19433. Type of test: functional.
For test [13], the system named is Enterococcus faecalis. The test is described as follows: Antimicrobial activity against AGs-resistant Enterococcus faecalis ATCC 19434. The format is functional.
The subject of test [14] is Escherichia coli. As to the kind of experiment: Antimicrobial activity against drug-sensitive Escherichia coli JM109. The format is functional.
Test [15] concerns Klebsiella pneumoniae. The test is described as follows: Antibacterial activity against […] Klebsiella pneumoniae ATCC BAA-1705. Type of test: functional.
Test [16] has as its system Pseudomonas aeruginosa. As to the kind of experiment: Antibacterial activity against drug-sensitive Pseudomonas aeruginosa PAO1. Type of test: functional.
For test [17], the system named is Mycobacterium tuberculosis. As to the kind of experiment: Antimycobacterial activity against drug-sensitive Mycobacterium tuberculosis isolate 1. Type of test: functional.
In test [18] the test system is Mycobacterium tuberculosis. The test is described as follows: Antimycobacterial activity against drug-sensitive Mycobacterium tuberculosis isolate 2. The format is functional. In outline: (§1)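 MIC by broth dilution in Middlebrook 7H9 broth supplemented with albumin, dextrose and catalase.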
Test [19] relates to Mycobacterium tuberculosis. As to the kind of experiment: Antimycobacterial activity against drug-sensitive Mycobacterium tuberculosis isolate 3. The format is functional. In a few lines: as §1
In test [20] the test system is Mycobacterium tuberculosis. The test is described as follows: Antimycobacterial activity against drug-sensitive Mycobacterium tuberculosis isolate 4. Type of test: functional. In outline: as §1
Test [21] concerns Mycobacterium tuberculosis. The test is described as follows: Antimycobacterial activity against drug-sensitive Mycobacterium tuberculosis isolate 5. Type of test: functional. In a few lines: as §1
The test system of test [22] is Mycobacterium tuberculosis. The test is described as follows: Antimycobacterial activity against drug-sensitive Mycobacterium tuberculosis isolate 6. The format is functional. In a few lines: as §1
Test [23] relates to Mycobacterium tuberculosis. As to the kind of experiment: Antimycobacterial activity against drug-sensitive Mycobacterium tuberculosis isolate 7. The format is functional. In a few lines: as §1
Test [24] concerns Mycobacterium tuberculosis. As to the kind of experiment: Antimycobacterial activity against drug-sensitive Mycobacterium tuberculosis isolate 8. Type of test: functional. In a few lines:
as §1

The subject of test [25] is Mycobacterium tuberculosis. The test is described as follows: Antimycobacterial activity against drug-sensitive Mycobacterium tuberculosis isolate 9. Type of test: functional. In a few lines: as §1
The subject of test [26] is Mycobacterium tuberculosis. As to the kind of experiment: Antimycobacterial activity against drug-sensitive Mycobacterium tuberculosis isolate 10. Type of test: functional. In a few lines:
as §1

In test [27] the test system is Mycobacterium tuberculosis. As to the kind of experiment: Antimycobacterial activity against drug-sensitive Mycobacterium tuberculosis isolate 11. Type of test: functional. In outline: as §1
Test [28] relates to Mycobacterium tuberculosis. As to the kind of experiment: Antimycobacterial activity against drug-sensitive Mycobacterium tuberculosis isolate 12. Type of test: functional. In outline:
as §1

Test [29] concerns Mycobacterium tuberculosis. As to the kind of experiment: Antimycobacterial activity against drug-sensitive Mycobacterium tuberculosis isolate 13. The format is functional. In outline:
as §1

In test [30] the test system is Mycobacterium tuberculosis. The test is described as follows: Antimycobacterial activity against drug-sensitive Mycobacterium tuberculosis isolate 14. Type of test: functional. In a few lines:
as §1

Test [31] deals with Mycobacterium tuberculosis. The test is described as follows: Antimycobacterial activity against drug-sensitive Mycobacterium tuberculosis isolate 15. The format is functional. In a few lines: as §1
Test [32] has as its system Mycobacterium tuberculosis. As to the kind of experiment: Antimycobacterial activity against drug-sensitive Mycobacterium tuberculosis isolate 16. The format is functional. In a few lines:
as §1

Test [33] deals with Mycobacterium tuberculosis. The test is described as follows: Antimycobacterial activity against drug-sensitive Mycobacterium tuberculosis isolate 17. Type of test: functional. In a few lines: as §1
For test [34], the system named is Mycobacterium tuberculosis. The test is described as follows: Antimycobacterial activity against drug-sensitive Mycobacterium tuberculosis isolate 18. Type of test: functional. In outline:
as §1

Test [35] concerns Mycobacterium tuberculosis. As to the kind of experiment: Antimycobacterial activity against drug-sensitive Mycobacterium tuberculosis isolate 19. The format is functional. In a few lines: as §1
Test [36] concerns Mycobacterium tuberculosis. The test is described as follows: Antimycobacterial activity against drug-sensitive Mycobacterium tuberculosis isolate 20. The format is functional. In a few lines: as §1

≈ marks a conversion by molar mass, not a printed value. A value given as a limit tells only on which side of the number the result lay.

Regarding `C[C@@H](O)[C@H]1C(=O)N2C(C(=O)O)=C(SCCNC=N)C[C@H]12` [IMIPENEM ANHYDROUS], the MIC in test [1] was found to be 3.13 µg/mL (≈ 10.5 µM); in test [2], 3.13 µg/mL (≈ 10.5 µM); in test [3], 0.1 µg/mL (≈ 0.334 µM); in test [4] it was 0.1 µg/mL (≈ 0.334 µM); in test [5], 0.1 µg/mL (≈ 0.334 µM).

Turning to `CCN(CC)C(=S)[S-].[Na+]` [DITIOCARB SODIUM], the MIC in test [1] was 3.13 µg/mL; in test [2], 3.13 µg/mL; in test [6] it was more than 100 µg/mL.

With `O=C(O)c1cn(C2CC2)c2cc(N3CCNCC3)c(F)cc2c1=O` [CIPROFLOXACIN], the MIC in test [1] came out at 0.39 µg/mL (≈ 1.18 µM); in test [2], 0.1 µg/mL (≈ 0.302 µM); in [7] it was 0.39 µg/mL (≈ 1.18 µM); in [8], 1.56 µg/mL (≈ 4.71 µM); in test [3], 0.2 µg/mL (≈ 0.604 µM).

Take `NCC[C@H](O)C(=O)N[C@@H]1C[C@H](N)[C@@H](O[C@H]2O[C@H](CN)[C@@H](O)[C@H](O)[C@H]2O)[C@H](O)[C@H]1O[C@H]1O[C@H](CO)[C@@H](O)[C@H](N)[C@H]1O` [AMIKACIN]: the MIC in test [9] is 0.5 µg/mL (≈ 0.854 µM); in test [10], 4 µg/mL (≈ 6.83 µM); in test [11], more than 128 µg/mL; in test [12], more than 128 µg/mL; in test [13], 32 µg/mL (≈ 54.6 µM); in test [14], 0.5 µg/mL (≈ 0.854 µM). For the same compound, the values for the MIC in test [15] and in test [16] were 32 µg/mL (≈ 54.6 µM) and 2 µg/mL (≈ 3.42 µM), respectively.

Consider `N.S=C(S)N1CCCC1` [PYRROLIDINE DITHIOCARBAMIC ACID, AMMONIUM SALT], for which the MIC in test [1] is 0.2 µg/mL; in test [2], 0.4 µg/mL; in test [6] it was more than 100 µg/mL; in [7], 3.13 µg/mL; in [8], 3.13 µg/mL; in test [3] it was 12.5 µg/mL. In addition, the MIC stood at 12.5 µg/mL in test [4]; 12.5 µg/mL in [5]; 8 µg/mL in test [9]; 8 µg/mL in test [10]; 8 µg/mL in [11]; 32 µg/mL in test [12]. Besides, the MIC in test [13] is 32 µg/mL; in test [14], more than 32 µg/mL; in test [15], more than 32 µg/mL; in test [16], more than 32 µg/mL; in test [17] it was 0.2 µg/mL; in test [18] it was 0.2 µg/mL. In addition, the MIC worked out at 0.2 µg/mL in [19]; 0.2 µg/mL in test [20]; 0.2 µg/mL in test [21]; 0.2 µg/mL in test [22]; 0.4 µg/mL in test [23]; 0.4 µg/mL in [24]. Further, the MIC was 0.2 µg/mL in test [25]; 0.2 µg/mL in test [26]; 0.2 µg/mL in test [27]; 0.2 µg/mL in test [28]; 0.4 µg/mL in test [29]; 0.2 µg/mL in test [30]. The MIC in test [31] was determined as 0.2 µg/mL; in test [32] it was 0.2 µg/mL; in test [33], 0.2 µg/mL; in test [34], 0.2 µg/mL; in [35], 0.4 µg/mL; in test [36] it was 0.4 µg/mL.

`CN(C)C(=S)[S-].[Na+]` [SODIUM DIMETHYLCARBAMODITHIOATE]: the MIC is 1.56 µg/mL in test [1]; 1.56 µg/mL in test [2]; more than 100 µg/mL in test [6]; more than 100 µg/mL in [7]; more than 100 µg/mL in test [8]; more than 100 µg/mL in [3]. Moreover, the MIC in [4] and in test [5] was more than 100 µg/mL throughout.

As to `NC[C@H]1O[C@H](O[C@H]2[C@H](O)[C@@H](O[C@H]3O[C@H](CO)[C@@H](O)[C@H](N)[C@H]3O)[C@H](N)C[C@@H]2N)[C@H](O)[C@@H](O)[C@@H]1O` [KANAMYCIN], the MIC is 1.56 µg/mL (≈ 3.22 µM) in test [1]; 0.3 µg/mL (≈ 0.619 µM) in test [2]; 3.13 µg/mL (≈ 6.46 µM) in test [7]; 3.13 µg/mL (≈ 6.46 µM) in [8]; 12.5 µg/mL (≈ 25.8 µM) in [3]; more than 100 µg/mL in [4]. Also, in [5], the MIC worked out at 12.5 µg/mL (≈ 25.8 µM).

`CN(C)C(=S)S[C@@H]1O[C@H](CO)[C@@H](O)[C@H](O)[C@H]1N`: the MIC in [1] was 50 µg/mL (≈ 177 µM).

`CN(C)C(=S)S[C@@H]1O[C@H](CO)[C@@H](O)[C@H](O)[C@H]1NC(=O)C1CC1` came in with an MIC in [1] of 50 µg/mL (≈ 143 µM).

In [1], `CCC(=O)N[C@@H]1[C@@H](O)[C@H](O)[C@@H](CO)O[C@H]1SC(=S)N(C)C` displayed an MIC of 50 µg/mL (≈ 148 µM).

Regarding `CN[C@@H]1[C@H](O[C@H]2[C@H](O[C@H]3[C@H](O)[C@@H](O)[C@H](N=C(N)N)[C@@H](O)[C@@H]3N=C(N)N)O[C@@H](C)[C@]2(O)C=O)O[C@@H](CO)[C@H](O)[C@H]1O` [STREPTOMYCIN], the MIC in [1] was 0.39 µg/mL (≈ 0.671 µM); in test [2] it was 0.2 µg/mL (≈ 0.344 µM); in test [7], 1.56 µg/mL (≈ 2.68 µM); in [8], 3.13 µg/mL (≈ 5.38 µM); in test [3], 50 µg/mL (≈ 86 µM); in [4], more than 100 µg/mL. Besides, the MIC in test [5] turned out to be 50 µg/mL (≈ 86 µM).

These data come from ChEMBL document CHEMBL1667806, “Synthesis and evaluation of anti-tubercular activity of new dithiocarbamate sugar derivatives” (2011).
